Activity calls are given as the source filed them. No cut-off for these calls is given here.
Experiments:
[1] = Cmax in human; assay type: ADME
[2] = Inhibition of SARS-CoV-2 3CL protease expressed in Escherichia coli BL21 DE3 using 2-aminobenzoyl-SVTLQSG-Tyr(NO2)-R as substrate preincubated with substrate for 15 mins followed by compound addition and measured after 1 hr by FRET assay; parameters: species or system Severe acute respiratory syndrome coronavirus 2
[3] = Cytotoxicity against African green monkey Vero E6 cells assessed as maximum non-toxic concentration after 6 hrs by MTT assay; assay type: cell-based; settings: chlorocebus aethiops
Method in brief: (§1)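 Vero E6 or LR7 cells seeded at 1×10^4/well were grown 24 h in DMEM with 10% FBS at 37 °C and 5% CO2. Serial drug dilutions (0–500 µM) were added for 6 h (legend) or 8 h (methods). Viability was normalized to the 0.1% DMSO control.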

[4] = Cytotoxicity against mouse LR7 cells assessed as maximum non-toxic concentration after 6 hrs by MTT assay; assay type: cell-based; method in brief: as §1
[5] = tested on: Murine hepatitis virus; test: Antiviral activity against MHV-A59 infected in LR7 cells assessed as reduction in N protein production at 40 uM treated 2 hrs after post viral infection and measured after 6 hrs by Western blot analysis relative to control; assay type: functional; parameters: scale not given: the % may be the effect or the level left
Method in brief: (§2)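 LR7 cells (1×10^5/well) infected with MHV A59 at MOI 1 for 1 h, washed, then held in DMEM with 2% FBS. Compound (4 nM–40 µM, tenfold steps) was added at 2 h p.i. and cells were harvested at 8 h p.i. Western blot probed for MHV N protein, normalized to GAPDH and expressed relative to the 0.1% DMSO control. Mock and 400 nM bafilomycin A1 served as controls. ≥3 independent experiments.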

[6] = tested on: Murine hepatitis virus; test: Antiviral activity against MHV-A59 infected in LR7 cells assessed as reduction in number of infected cells at 40 uM treated 2 hrs after post viral infection and measured after 6 hrs by DAPI staining based immunofluorescence analysis relative to control; assay type: functional; parameters: scale not given: the % may be the effect or the level left
Method in brief: (§3)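 MHV A59 infection of LR7 cells on coverslips at MOI 1. Compound (4 nM–40 µM, tenfold dilutions) was added 2 h p.i. and cells were fixed at 8 h p.i. with 4% paraformaldehyde. Cells were permeabilized with 0.2% Triton X-100 and stained with anti-nsp2/nsp3 antiserum, an Alexa-488 secondary and DAPI. nsp2/nsp3-positive cells were counted by confocal microscopy relative to the DMSO control. ≥3 independent experiments.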

[7] = tested on: Murine hepatitis virus; test: Antiviral activity against MHV-A59 infected in LR7 cells assessed as reduction in N protein production at 4 nM treated 2 hrs post viral infection and measured after 6 hrs by Western blot analysis; assay type: functional; parameters: scale not given: the % may be the effect or the level left; method in brief: as §2
[8] = tested on: Murine hepatitis virus; test: Antiviral activity against MHV-A59 infected in LR7 cells assessed as reduction in number of infected cells at 40 nM treated 2 hrs post viral infection and measured after 6 hrs by immunofluorescence analysis; assay type: functional; parameters: scale not given: the % may be the effect or the level left; method in brief: as §3
[9] = tested on: Murine hepatitis virus; test: Antiviral activity against MHV-A59 infected in […] cells assessed as reduction in viral gene expression at 100 uM treated 2 hrs post viral infection and measured after 6 hrs by RT-PCR analysis; assay type: functional, organism-based
[10] = tested on: Murine hepatitis virus; test: Antiviral activity against MHV-A59 infected in Vero E6 cells assessed as reduction in viral gene expression at 10 uM treated 2 hrs post viral infection and measured after 6 hrs by RT-PCR analysis; assay type: functional; parameters: scale not given: the % may be the effect or the level left
[11] = tested on: Murine hepatitis virus; test: Antiviral activity against MHV-A59 infected in LR7 cells assessed as reduction in N protein production measured after 6 hrs by Western blot analysis relative to control; assay type: functional, organism-based; settings: dose 0.004-40 µM; method in brief: as §2
[12] = tested on: Murine hepatitis virus; test: Antiviral activity against MHV-A59 infected in LR7 cells assessed as reduction in N protein production at 400 nM treated 2 hrs after post viral infection and measured after 6 hrs by Western blot analysis; assay type: functional, organism-based; method in brief: as §2
[13] = tested on: Murine hepatitis virus; test: Antiviral activity against MHV-A59 infected in LR7 cells assessed as reduction in number of infected cells at 400 nM treated 2 hrs after post viral infection and measured after 6 hrs by DAPI staining based immunofluorescence analysis; assay type: functional, organism-based; method in brief: as §3
[14] = tested on: Severe acute respiratory syndrome coronavirus 2; test: Inhibition of SARS-CoV-2 3CL protease expressed in Escherichia coli BL21 DE3 at 200 uM using 2-aminobenzoyl-SVTLQSG-Tyr(NO2)-R as substrate preincubated with substrate for 15 mins followed by compound addition and measured after 1 hr by FRET assay relative to control

Row | SMILES | Cmax [1] | IC50 [2] | MNTC at 6 h [3] | MNTC at 6 h [4] | Activity [5] | Activity [6] | Activity [7] | Activity [8] | Activity [9] | Activity [10] | Activity [11] | Activity [12] | Activity [13] | inhibition [14]
1 | CC(C)(C)NC(=O)N[C@H](C(=O)N1C[C@H]2[C@@H]([C@H]1C(=O)NC(CC1CCC1)C(=O)C(N)=O)C2(C)C)C(C)(C)C (some centres undefined) [BOCEPREVIR] | 1720 ng/mL | 1.59 µM | 72.5 µM | 72.5 µM | 90% | 75% | 40% | 25% | Active | 50% | Dose-dependent effect | – | – | –
2 | CO/C1=C\C(C)=C\[C@@H](C)[C@@H](O)[C@@H](C)C/C(C)=C/C=C/[C@H](OC)[C@@H]([C@@H](C)[C@@H](O)[C@H](C)[C@@]2(O)C[C@@H](O)[C@H](C)[C@@H](C(C)C)O2)OC1=O | – | – | – | – | – | – | – | – | – | – | – | Active | Active | –
3 | CCC[C@H](NC(=O)[C@@H]1[C@H]2CCC[C@H]2CN1C(=O)[C@@H](NC(=O)[C@@H](NC(=O)c1cnccn1)C1CCCCC1)C(C)(C)C)C(=O)C(=O)NC1CC1 [TELAPREVIR] | – | 55.7 µM | 72.5 µM | 72.5 µM | inactive | inactive | – | – | – | – | – | – | – | 100%

— ChEMBL document CHEMBL4732021, “Repurposing the HCV NS3-4A protease drug boceprevir as COVID-19 therapeutics” (RSC Med Chem, 2021)
